Results taken from ChEMBL document CHEMBL1806370, “Development of novel naphthalimide derivatives and their evaluation as potential melanoma therapeutics” (Eur J Med Chem, 2011).
pIC50: −log10 of the molar value.

System: UACC-903
Assay: Cytotoxicity against human UACC-903 cells assessed as decrease in cell viability after 24 hrs by MTS assay
Assay type: functional, cell-based
Conditions: not given
Summary of the method: (§1)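 Cells in DMEM with 10% FBS at 37 °C and 5% CO2 were plated at 5×10^3 per well and grown 24 h. They were then exposed 24 or 72 h to 0.5, 1, 5, 10, 25 and 50 µM, with final DMSO 0.5% and DMSO controls. MTS/PMS was added for 4 h at 37 °C. A492 was read with the medium blank subtracted and expressed as % of control. IC50 was taken from three independent experiments (mean ± S.E.).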

SMILES	Activity
O=C1c2cccc3cccc(c23)C(=O)N1CCCCCCN=C=S	Dose-dependent effect

System: A375-S2
Assay: Cytotoxicity against human A375-S2 cells assessed as decrease in cell viability after 24 hrs by MTS assay
Assay type: functional, cell-based
Conditions: not given
Summary of the method: as §1

SMILES	Activity
O=C1c2cccc3cccc(c23)C(=O)N1CCCCCCN=C=S	Dose-dependent effect

System: 1205Lu
Assay: Cytotoxicity against human 1205 Lu cells assessed as decrease in cell viability after 24 hrs by MTS assay
Assay type: functional, cell-based
Conditions: not given
Summary of the method: as §1

SMILES	Activity
O=C1c2cccc3cccc(c23)C(=O)N1CCCCCCN=C=S	Dose-dependent effect

System: UACC-903
Assay: Cytotoxicity against human UACC-903 cells assessed as decrease in cell viability after 72 hrs by MTS assay
Assay type: functional, cell-based
Conditions: not given
Summary of the method: as §1

SMILES	Activity
O=C1c2cccc3cccc(c23)C(=O)N1CCCCCCN=C=S	Dose-dependent effect

System: A375-S2
Assay: Cytotoxicity against human A375-S2 cells assessed as decrease in cell viability after 72 hrs by MTS assay
Assay type: functional, cell-based
Conditions: not given
Summary of the method: as §1

SMILES	Activity
O=C1c2cccc3cccc(c23)C(=O)N1CCCCCCN=C=S	Dose-dependent effect

System: 1205Lu
Assay: Cytotoxicity against human 1205 Lu cells assessed as decrease in cell viability after 72 hrs by MTS assay
Assay type: functional, cell-based
Conditions: not given
Summary of the method: as §1

SMILES	Activity
O=C1c2cccc3cccc(c23)C(=O)N1CCCCCCN=C=S	Dose-dependent effect

System: UACC-903
Assay: Cytotoxicity against human UACC-903 cells after 24 hrs by MTS assay
Assay type: functional, cell-based
Conditions: UACC-903, 24 h
Summary of the method: as §1

SMILES	pIC50
O=C1c2cccc3cccc(c23)C(=O)N1CCCCCCN=C=S	5.04

System: not listed separately
Assay: Cytotoxicity against human A375-S2 cells after 24 hrs by MTS assay
Assay type: functional, cell-based
Conditions: A375-S2, 24 h
Summary of the method: as §1

SMILES	pIC50
O=C1c2cccc3cccc(c23)C(=O)N1CCCCCCN=C=S	5.29

System: not listed separately
Assay: Cytotoxicity against human SK-MEL-37 cells after 24 hrs by MTS assay
Assay type: functional, cell-based
Conditions: not given
Summary of the method: as §1

SMILES	pIC50
O=C1c2cccc3cccc(c23)C(=O)N1CCCCCCN=C=S	5.51

System: not listed separately
Assay: Cytotoxicity against human 1205 Lu cells after 24 hrs by MTS assay
Assay type: functional, cell-based
Conditions: not given
Summary of the method: as §1

SMILES	pIC50
O=C1c2cccc3cccc(c23)C(=O)N1CCCCCCN=C=S	4.94

System: UACC-903
Assay: Cytotoxicity against human UACC-903 cells after 72 hrs by MTS assay
Assay type: functional, cell-based
Conditions: UACC-903, 72 h
Summary of the method: as §1

SMILES	pIC50
O=C1c2cccc3cccc(c23)C(=O)N1CCCCCCN=C=S	5.12

System: not listed separately
Assay: Cytotoxicity against human A375-S2 cells after 72 hrs by MTS assay
Assay type: functional, cell-based
Conditions: A375-S2, 72 h
Summary of the method: as §1

SMILES	pIC50
O=C1c2cccc3cccc(c23)C(=O)N1CCCCCCN=C=S	5.45

System: not listed separately
Assay: Cytotoxicity against human SK-MEL-37 cells after 72 hrs by MTS assay
Assay type: functional, cell-based
Conditions: not given
Summary of the method: as §1

SMILES	pIC50
O=C1c2cccc3cccc(c23)C(=O)N1CCCCCCN=C=S	5.78

System: not listed separately
Assay: Cytotoxicity against human 1205 Lu cells after 72 hrs by MTS assay
Assay type: functional, cell-based
Conditions: not given
Summary of the method: as §1

SMILES	pIC50
O=C1c2cccc3cccc(c23)C(=O)N1CCCCCCN=C=S	5.28

System: UACC-903
Assay: Induction of apoptosis in human UACC-903 cells assessed as early apoptotic cells at 1 uM after 24 hrs using annexin-V-PE/7-AAD double staining by flow cytometry
Assay type: functional
Conditions: not given
Summary of the method: (§2)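 UACC 903 cells were exposed 24 h at 37 °C to 1, 5 or 25 µM, with DMSO as control. Cells were harvested, washed twice in cold PBS and resuspended at 1×10^6 cells/mL in binding buffer. They were stained with 7-AAD plus PE Annexin V for 20 min at room temperature in the dark and run by flow cytometry within 1 h. Gating: double-negative live, 7-AAD+ dead, Annexin V+/7-AAD− early apoptotic. Three separate experiments.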

SMILES	Activity
O=C1c2cccc3cccc(c23)C(=O)N1CCCCCCN=C=S	12.9%

System: UACC-903
Assay: Induction of apoptosis in human UACC-903 cells assessed as late apoptotic cells at 1 uM after 24 hrs using annexin-V-PE/7-AAD double staining by flow cytometry
Assay type: functional
Conditions: not given
Summary of the method: as §2

SMILES	Activity
O=C1c2cccc3cccc(c23)C(=O)N1CCCCCCN=C=S	6.25%

System: UACC-903
Assay: Induction of apoptosis in human UACC-903 cells assessed as non-viable cells at 1 uM after 24 hrs using annexin-V-PE/7-AAD double staining by flow cytometry
Assay type: functional
Conditions: not given
Summary of the method: as §2

SMILES	Activity
O=C1c2cccc3cccc(c23)C(=O)N1CCCCCCN=C=S	2.99%

System: UACC-903
Assay: Induction of apoptosis in human UACC-903 cells assessed as viable cells at 1 uM after 24 hrs using annexin-V-PE/7-AAD double staining by flow cytometry
Assay type: functional
Conditions: UACC-903, 24 h, read-out: Activity
Summary of the method: as §2

SMILES	viability at 1 µM
O=C1c2cccc3cccc(c23)C(=O)N1CCCCCCN=C=S	77.8%

System: UACC-903
Assay: Induction of apoptosis in human UACC-903 cells assessed as early apoptotic cells at 5 uM after 24 hrs using annexin-V-PE/7-AAD double staining by flow cytometry
Assay type: functional
Conditions: not given
Summary of the method: as §2

SMILES	Activity
O=C1c2cccc3cccc(c23)C(=O)N1CCCCCCN=C=S	49.6%

System: UACC-903
Assay: Induction of apoptosis in human UACC-903 cells assessed as late apoptotic cells at 5 uM after 24 hrs using annexin-V-PE/7-AAD double staining by flow cytometry
Assay type: functional
Conditions: not given
Summary of the method: as §2

SMILES	Activity
O=C1c2cccc3cccc(c23)C(=O)N1CCCCCCN=C=S	28.7%

System: UACC-903
Assay: Induction of apoptosis in human UACC-903 cells assessed as non-viable cells at 5 uM after 24 hrs using annexin-V-PE/7-AAD double staining by flow cytometry
Assay type: functional
Conditions: not given
Summary of the method: as §2

SMILES	Activity
O=C1c2cccc3cccc(c23)C(=O)N1CCCCCCN=C=S	2.11%

System: UACC-903
Assay: Induction of apoptosis in human UACC-903 cells assessed as viable cells at 5 uM after 24 hrs using annexin-V-PE/7-AAD double staining by flow cytometry
Assay type: functional
Conditions: UACC-903, 24 h, read-out: Activity
Summary of the method: as §2

SMILES	viability at 5 µM
O=C1c2cccc3cccc(c23)C(=O)N1CCCCCCN=C=S	19.6%

System: UACC-903
Assay: Induction of apoptosis in human UACC-903 cells assessed as early apoptotic cells at 25 uM after 24 hrs using annexin-V-PE/7-AAD double staining by flow cytometry
Assay type: functional
Conditions: not given
Summary of the method: as §2

SMILES	Activity
O=C1c2cccc3cccc(c23)C(=O)N1CCCCCCN=C=S	71.6%

System: UACC-903
Assay: Induction of apoptosis in human UACC-903 cells assessed as late apoptotic cells at 25 uM after 24 hrs using annexin-V-PE/7-AAD double staining by flow cytometry
Assay type: functional
Conditions: not given
Summary of the method: as §2

SMILES	Activity
O=C1c2cccc3cccc(c23)C(=O)N1CCCCCCN=C=S	8.56%

System: UACC-903
Assay: Induction of apoptosis in human UACC-903 cells assessed as non-viable cells at 25 uM after 24 hrs using annexin-V-PE/7-AAD double staining by flow cytometry
Assay type: functional
Conditions: not given
Summary of the method: as §2

SMILES	Activity
O=C1c2cccc3cccc(c23)C(=O)N1CCCCCCN=C=S	1.15%

System: UACC-903
Assay: Induction of apoptosis in human UACC-903 cells assessed as viable cells at 25 uM after 24 hrs using annexin-V-PE/7-AAD double staining by flow cytometry
Assay type: functional
Conditions: UACC-903, 24 h, read-out: Activity
Summary of the method: as §2

SMILES	viability at 25 µM
O=C1c2cccc3cccc(c23)C(=O)N1CCCCCCN=C=S	18.7%

System: UACC-903
Assay: Induction of apoptosis in human UACC-903 cells assessed as increase in apoptotic cells after 24 hrs using annexin-V-PE/7-AAD double staining by flow cytometry
Assay type: functional, cell-based
Conditions: not given
Summary of the method: as §2

SMILES	Activity
O=C1c2cccc3cccc(c23)C(=O)N1CCCCCCN=C=S	Dose-dependent effect

System: Mus musculus
Assay: Systemic toxicity in Swiss Webster mouse assessed as mortality at 15 mg/kg, ip administered every day for 28 days
Assay type: organism-based
Set-up: dose 15 mg/kg, route intraperitoneal
Conditions: in vivo, 672 h
Summary of the method: (§3)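 Swiss Webster mice, n = 4 per group, dosed i.p. once daily for 28 days at 5, 7.5, 10 or 15 mg/kg body weight. Body weight recorded twice per week; deaths noted over the dosing period.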

SMILES	Activity
O=C1c2cccc3cccc(c23)C(=O)N1CCCCCCN=C=S	Toxic

System: Mus musculus
Assay: Systemic toxicity in Swiss Webster mouse assessed as weight loss at 10 mg/kg, ip administered every day for 28 days
Assay type: organism-based
Set-up: dose 10 mg/kg, route intraperitoneal
Conditions: in vivo, 672 h
Summary of the method: as §3

SMILES	Activity
O=C1c2cccc3cccc(c23)C(=O)N1CCCCCCN=C=S	Non-toxic

System: Mus musculus
Assay: Systemic toxicity in Swiss Webster mouse assessed as mortality at 10 mg/kg, ip administered every day for 28 days
Assay type: organism-based
Set-up: dose 10 mg/kg, route intraperitoneal
Conditions: in vivo, 672 h
Summary of the method: as §3

SMILES	Activity
O=C1c2cccc3cccc(c23)C(=O)N1CCCCCCN=C=S	Non-toxic

System: UACC-903
Assay: Antitumor activity against human UACC-903 cells xenografted in athymic Harlan Sprague-Dawley nude mouse assessed as reduction in tumor growth at 8.5 to 10 mg/kg, ip administered thrice per week for 24 days measured after 21 days
Assay type: functional
Conditions: dose mg/kg 8.5-10; route intraperitoneal
Summary of the method: (§4)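 Female athymic nude mice, 4–6 weeks old, received 5×10^6 UACC 903 cells s.c. in DMEM/10% FBS above both rib cages. After six days they were randomized at 5 mice/group, 2 tumors/mouse. Dosing was i.p. Mon/Wed/Fri, with one arm dosed daily; controls got DMSO vehicle. Tumor dimensions (calipers, mm³) and body weight were recorded three times weekly.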

SMILES	growth inhibition (GI)
O=C1c2cccc3cccc(c23)C(=O)N1CCCCCCN=C=S	50%

System: Mus musculus
Assay: Systemic toxicity in athymic Harlan Sprague-Dawley nude mouse xenografted with human UACC-903 cells assessed as reduction in body weight at 8.5 to 10 mg/kg, ip administered thrice a week for 24 days
Assay type: organism-based
Set-up: dose 8.5-10 mg/kg, route intraperitoneal
Conditions: in vivo, 576 h
Summary of the method: as §4

SMILES	Activity
O=C1c2cccc3cccc(c23)C(=O)N1CCCCCCN=C=S	Non-toxic

System: SK-MEL-37 (Homo sapiens)
Assay: Cytotoxicity against human SK-MEL-37 cells assessed as decrease in cell viability after 24 hrs by MTS assay
Conditions: not given

SMILES	Activity
O=C1c2cccc3cccc(c23)C(=O)N1CCCCCCN=C=S	Dose-dependent effect

System: SK-MEL-37 (Homo sapiens)
Assay: Cytotoxicity against human SK-MEL-37 cells assessed as decrease in cell viability after 72 hrs by MTS assay
Conditions: not given

SMILES	Activity
O=C1c2cccc3cccc(c23)C(=O)N1CCCCCCN=C=S	Dose-dependent effect
